# Experimental data reported in PMC2780016 (Journal of medicinal chemistry, 2009).
# Entries after “also recorded” stand apart in the source; their conditions may differ.
# What was measured:
# Assay type in all cases: biochemical
# [1] = target: T1, human liver CE, hCE1 (CES1) (Homo sapiens, UniProt P23141); test: Inhibition of hCE1 hydrolysis of 3; settings: for Ki: read-out: hCE1 Ki ± SE, substrate 3 (o-nitrophenyl acetate); for inhibition of hCE1 (in words): substrate 3
# T1 sequence (P23141 18-567): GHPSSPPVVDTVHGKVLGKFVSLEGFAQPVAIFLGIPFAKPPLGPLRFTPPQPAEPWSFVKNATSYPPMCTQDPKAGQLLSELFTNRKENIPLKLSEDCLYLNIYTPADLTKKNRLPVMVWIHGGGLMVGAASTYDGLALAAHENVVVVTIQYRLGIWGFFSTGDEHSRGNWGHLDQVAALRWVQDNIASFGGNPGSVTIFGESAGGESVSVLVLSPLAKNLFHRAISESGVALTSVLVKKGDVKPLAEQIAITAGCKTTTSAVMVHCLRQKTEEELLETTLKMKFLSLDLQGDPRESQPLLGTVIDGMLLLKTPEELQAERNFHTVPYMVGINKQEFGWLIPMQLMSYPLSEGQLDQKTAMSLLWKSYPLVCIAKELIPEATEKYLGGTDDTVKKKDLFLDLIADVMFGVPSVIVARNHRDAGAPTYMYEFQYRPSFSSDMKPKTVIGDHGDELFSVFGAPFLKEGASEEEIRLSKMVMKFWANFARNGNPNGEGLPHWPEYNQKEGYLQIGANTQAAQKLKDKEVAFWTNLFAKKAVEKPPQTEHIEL
# [2] = target: T2, human intestinal CE (hiCE, CES2) (Homo sapiens, UniProt O00748)
# T2 sequence (O00748 27-559): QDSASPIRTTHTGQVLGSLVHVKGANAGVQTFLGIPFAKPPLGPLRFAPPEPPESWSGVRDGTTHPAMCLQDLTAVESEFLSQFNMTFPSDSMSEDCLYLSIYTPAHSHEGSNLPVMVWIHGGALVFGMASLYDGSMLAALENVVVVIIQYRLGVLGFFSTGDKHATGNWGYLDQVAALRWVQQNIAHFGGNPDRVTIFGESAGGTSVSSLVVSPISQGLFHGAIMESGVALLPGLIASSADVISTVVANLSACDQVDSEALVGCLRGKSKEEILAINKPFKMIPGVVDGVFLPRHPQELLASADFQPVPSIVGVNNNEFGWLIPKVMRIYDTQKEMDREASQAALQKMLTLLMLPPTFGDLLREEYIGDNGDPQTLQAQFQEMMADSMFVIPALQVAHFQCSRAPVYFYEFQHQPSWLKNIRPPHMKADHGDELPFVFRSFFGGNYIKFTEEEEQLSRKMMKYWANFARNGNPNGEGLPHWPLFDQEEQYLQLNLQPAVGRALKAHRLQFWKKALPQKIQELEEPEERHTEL
# hiCE = target: T3, hiCE (Homo sapiens, UniProt O00748); test: Inhibition of the metabolism of heroin and cocaine; settings: data not shown; Hatfield et al, manuscript in preparation
# T3 sequence (O00748 27-559): T2 sequence (O00748 27-559)
# hAChE = hAChE (Homo sapiens, UniProt P22303); test: Inhibition of acetylcholinesterase, acetylthiocholine substrate; settings: data not shown
# Summary of the method: (§1)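 Purified human AChE and BChE were obtained commercially. Test compounds were dissolved in DMSO (stock typically 10mM) immediately before analysis. Inhibition was measured by the previously reported method, with acetylthiocholine as substrate for hAChE and butyrylthiocholine for hBChE.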
# hBChE = hBChE (Homo sapiens, UniProt P06276); test: Inhibition of butyrylcholinesterase, butyrylthiocholine substrate; settings: data not shown
# Summary of the method: as §1
# Sequence of hBChE (P06276 29-602): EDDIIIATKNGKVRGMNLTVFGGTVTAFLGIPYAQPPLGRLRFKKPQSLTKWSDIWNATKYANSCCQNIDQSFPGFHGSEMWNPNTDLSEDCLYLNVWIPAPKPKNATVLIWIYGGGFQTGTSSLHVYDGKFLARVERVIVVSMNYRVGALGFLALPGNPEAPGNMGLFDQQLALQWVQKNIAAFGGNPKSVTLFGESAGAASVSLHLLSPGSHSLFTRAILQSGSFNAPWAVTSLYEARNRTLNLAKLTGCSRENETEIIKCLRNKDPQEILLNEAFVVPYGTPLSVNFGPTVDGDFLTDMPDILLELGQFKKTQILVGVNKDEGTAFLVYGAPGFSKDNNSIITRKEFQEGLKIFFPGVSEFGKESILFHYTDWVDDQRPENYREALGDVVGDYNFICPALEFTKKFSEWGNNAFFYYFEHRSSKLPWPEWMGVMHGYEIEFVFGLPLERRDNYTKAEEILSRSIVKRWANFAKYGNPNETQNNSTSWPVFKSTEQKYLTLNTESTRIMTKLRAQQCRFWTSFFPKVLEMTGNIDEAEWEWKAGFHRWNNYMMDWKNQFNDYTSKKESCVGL
# Sequence of hAChE (P22303 32-614): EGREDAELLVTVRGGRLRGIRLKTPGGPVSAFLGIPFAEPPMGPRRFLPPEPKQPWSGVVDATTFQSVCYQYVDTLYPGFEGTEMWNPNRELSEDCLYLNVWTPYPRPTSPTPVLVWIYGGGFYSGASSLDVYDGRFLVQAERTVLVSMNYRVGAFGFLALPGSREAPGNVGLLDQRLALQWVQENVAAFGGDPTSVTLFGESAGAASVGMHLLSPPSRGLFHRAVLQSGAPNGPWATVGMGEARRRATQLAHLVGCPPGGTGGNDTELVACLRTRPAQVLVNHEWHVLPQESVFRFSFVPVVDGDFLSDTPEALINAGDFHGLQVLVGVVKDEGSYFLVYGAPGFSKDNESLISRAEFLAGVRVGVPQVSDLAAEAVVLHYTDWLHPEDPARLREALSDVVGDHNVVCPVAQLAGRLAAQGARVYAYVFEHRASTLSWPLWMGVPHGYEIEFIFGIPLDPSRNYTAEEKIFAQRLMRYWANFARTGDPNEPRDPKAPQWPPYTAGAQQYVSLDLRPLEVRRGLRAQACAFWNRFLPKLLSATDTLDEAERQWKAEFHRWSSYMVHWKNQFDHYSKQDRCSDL
Molecule,inhibition of hCE1 (in words) [1],inhibition of hiCE (in words) ([2]; substrate 3),inhibition of hAChE (in words) (hAChE),inhibition of hBChE (in words) (hBChE),also measured
"4,6-dimethyl-N1,N3- diphenylbenzene-1,3- disulfonamide [compound 4]",,,,,Ki [1]: > 100 µM
"O=S(=O)(Nc1ccc(NS(=O)(=O)c2ccc(Cl)cc2)cc1)c1ccc(Cl)cc1 [compound 11, N,N'-(1,4-phenylene)bis(4-chlorobenzenesulfonamide)]",weak activity,,,,"fold more potent against hiCE than hCE1 ([2]; ratio of Ki values hCE1 vs hiCE, substrate 3): over 250 fold"
"O=S(=O)(Nc1ccc(NS(=O)(=O)c2cccc(Br)c2)cc1)c1cccc(Br)c1 [compound 18, N,N'-(1,4-phenylene)bis(3-bromobenzenesulfonamide)]",,,,,inhibition of the metabolism of heroin and cocaine (in words) (hiCE): can also inhibit the metabolism of heroin and cocaine
"O=S(=O)(Nc1ccc(NS(=O)(=O)c2cc(Cl)c(Cl)cc2Cl)cc1)c1cc(Cl)c(Cl)cc1Cl [compound 28, N,N'-(1,4-phenylene)bis(2,4,5-trichlorobenzenesulfonamide)]",inactive,did not inhibit the enzyme; also recorded: loss of biological activity; also recorded: do not inhibit hiCE; also recorded: inactive,inactive,inactive,
"O=C(O)c1ccc(S(=O)(=O)Nc2ccc(NS(=O)(=O)c3ccc(F)cc3)cc2)cc1 [compound 39, 4-(N-(4-(4-fluorophenylsulfonamido)phenyl)sulfamoyl) benzoic acid]",inactive,did not inhibit the enzyme; also recorded: do not inhibit hiCE; also recorded: inactive,inactive,inactive,
"CNC(=O)c1ccc(S(=O)(=O)Nc2ccc(NS(=O)(=O)c3ccc(F)cc3)cc2)cc1 [compound 41, 4-(N-(4-(4-fluorophenylsulfonamido)phenyl)sulfamoyl)-N-methyl benzamide]",inactive,did not inhibit the enzyme; also recorded: do not inhibit hiCE; also recorded: inactive,inactive,inactive,
"O=S(=O)(Nc1c(F)c(F)c(NS(=O)(=O)c2ccc(Br)cc2)c(F)c1F)c1ccc(Br)cc1 [compound 54, N,N'-(2,3,5,6-tetrafluoro-1,4-phenylene) bis(4-bromobenzenesulfonamide)]",,,,,inhibition of the metabolism of heroin and cocaine (in words) (hiCE): can also inhibit the metabolism of heroin and cocaine
O=S(=O)(Nc1ccc2c(c1)Cc1cc(NS(=O)(=O)c3ccccc3)ccc1-2)c1ccccc1 [compound 56],,,,,fold more potent at inhibiting hiCE than compound 8 ([2]; comparison of inhibition constants of 8 and 56): ~11 fold
"N,N'-(1,4-phenylene)bis(4-fluoro-2-methyl benzene sulfonamide) [compound 36]",,,,,"Ki ([2]; read-out: hiCE Ki ± SE, substrate 3 (o-nitrophenyl acetate)): 0.273 ± 0.033 µM; Ki [1]: > 100 µM"
